# What was measured:
# [1] = tested on: ZR75-PELP1 cells; experiment: MTT cell viability assay, ZR75-PELP1 cells; format: cell-based, human
# Outline: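 ZR75-PELP1 cells were treated with peptide every 3 days, and MTT absorbance was read at day 7 (n=3). A screen compared ZR75 with ZR75-PELP1 cells.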
# [2] = tested on: ZR75-PELP1 and MCF7-PELP1 cells; experiment: QCM chemotaxis cell migration assay; format: cell-based, human; details: 10 μM, 12 hours
# [3] = tested on: MCF7-TamR and MCF7-LTLT BC model cells; experiment: Cell viability of therapy-resistant cells treated with PIP1; format: cell-based, human; details: 7 days
# [4] = target: T1, PELP1 (Homo sapiens, UniProt Q8IZL8); experiment: PELP1 degradation by Western blotting; format: cell-based; details: MCF7 cells, MG132 5 μM
# Outline: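 ZR75 and MCF7 cells were exposed to graded test-compound concentrations for 24 h. For the proteasome arm, MCF7 cells received small molecule (10 μM, 4 and 6 h) or peptide (10 μM, 7 h), each ± MG132 (5 μM). Lysis used NP-40/Triton X-100 buffer with protease/phosphatase inhibitors and NEM. PELP1 was normalized to loading control, relative to untreated.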
# Target sequence in this assay (Q8IZL8 whole entry): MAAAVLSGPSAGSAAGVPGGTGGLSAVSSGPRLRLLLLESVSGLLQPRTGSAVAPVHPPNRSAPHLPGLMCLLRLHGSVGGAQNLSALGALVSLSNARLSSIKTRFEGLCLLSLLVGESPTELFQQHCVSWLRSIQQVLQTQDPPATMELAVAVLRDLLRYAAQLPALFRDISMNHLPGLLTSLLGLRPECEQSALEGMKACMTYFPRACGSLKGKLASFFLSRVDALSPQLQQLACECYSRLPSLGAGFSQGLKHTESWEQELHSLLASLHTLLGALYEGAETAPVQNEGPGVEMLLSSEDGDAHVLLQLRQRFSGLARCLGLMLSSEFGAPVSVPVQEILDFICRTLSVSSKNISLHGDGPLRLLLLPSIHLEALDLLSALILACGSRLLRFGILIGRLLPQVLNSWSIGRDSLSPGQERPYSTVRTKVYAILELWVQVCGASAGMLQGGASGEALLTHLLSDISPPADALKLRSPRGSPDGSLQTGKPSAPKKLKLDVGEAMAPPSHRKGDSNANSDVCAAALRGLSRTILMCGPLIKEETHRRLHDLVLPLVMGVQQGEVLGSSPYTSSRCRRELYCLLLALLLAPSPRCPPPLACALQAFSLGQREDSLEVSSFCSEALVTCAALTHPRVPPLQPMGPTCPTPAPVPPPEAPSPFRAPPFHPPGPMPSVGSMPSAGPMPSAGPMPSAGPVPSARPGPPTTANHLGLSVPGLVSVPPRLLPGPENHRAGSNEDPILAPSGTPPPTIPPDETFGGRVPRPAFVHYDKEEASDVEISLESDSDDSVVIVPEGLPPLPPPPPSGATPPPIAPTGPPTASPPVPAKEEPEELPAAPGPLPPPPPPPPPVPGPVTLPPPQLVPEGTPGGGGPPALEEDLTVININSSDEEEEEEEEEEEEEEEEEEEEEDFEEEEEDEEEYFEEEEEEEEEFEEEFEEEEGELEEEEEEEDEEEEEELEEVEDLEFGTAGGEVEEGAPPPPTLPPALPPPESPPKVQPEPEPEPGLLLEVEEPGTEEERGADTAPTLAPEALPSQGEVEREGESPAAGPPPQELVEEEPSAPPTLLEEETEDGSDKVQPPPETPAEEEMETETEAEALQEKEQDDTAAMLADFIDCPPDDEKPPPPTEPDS
# [5] = target: T1, PELP1; experiment: Biotin-Avidin pull-down assays; format: binding; details: Biotin-tagged peptides, ZR75 nuclear lysate
# Target sequence in this assay (Q8IZL8 2-1130): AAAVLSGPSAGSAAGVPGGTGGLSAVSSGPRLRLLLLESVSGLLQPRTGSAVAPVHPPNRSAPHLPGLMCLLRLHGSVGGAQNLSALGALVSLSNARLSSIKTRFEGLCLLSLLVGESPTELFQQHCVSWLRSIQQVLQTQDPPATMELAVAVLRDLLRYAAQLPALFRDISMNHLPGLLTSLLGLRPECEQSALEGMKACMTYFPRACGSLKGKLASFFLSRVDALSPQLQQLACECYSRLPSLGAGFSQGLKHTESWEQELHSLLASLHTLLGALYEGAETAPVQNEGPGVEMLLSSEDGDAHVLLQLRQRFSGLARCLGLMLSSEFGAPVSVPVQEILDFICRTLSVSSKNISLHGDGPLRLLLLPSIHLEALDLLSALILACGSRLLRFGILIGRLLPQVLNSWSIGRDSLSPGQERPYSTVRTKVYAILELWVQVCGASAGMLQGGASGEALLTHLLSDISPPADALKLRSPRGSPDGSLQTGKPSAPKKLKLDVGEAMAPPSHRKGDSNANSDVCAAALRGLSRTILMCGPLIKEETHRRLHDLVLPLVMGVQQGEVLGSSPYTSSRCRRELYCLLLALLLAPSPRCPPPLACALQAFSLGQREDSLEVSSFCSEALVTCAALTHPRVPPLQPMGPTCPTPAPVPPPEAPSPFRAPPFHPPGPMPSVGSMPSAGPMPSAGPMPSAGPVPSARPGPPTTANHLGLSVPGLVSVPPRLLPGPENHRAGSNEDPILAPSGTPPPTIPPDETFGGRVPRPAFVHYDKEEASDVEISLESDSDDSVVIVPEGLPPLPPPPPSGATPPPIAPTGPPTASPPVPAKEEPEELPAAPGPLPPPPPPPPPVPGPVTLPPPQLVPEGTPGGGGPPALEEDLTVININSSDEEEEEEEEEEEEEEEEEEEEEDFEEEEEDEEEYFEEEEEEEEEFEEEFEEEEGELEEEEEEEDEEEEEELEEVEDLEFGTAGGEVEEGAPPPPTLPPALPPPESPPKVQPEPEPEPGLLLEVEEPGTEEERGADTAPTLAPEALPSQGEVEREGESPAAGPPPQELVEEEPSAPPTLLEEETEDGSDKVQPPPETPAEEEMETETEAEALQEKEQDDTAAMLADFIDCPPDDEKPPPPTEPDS
# [6] = tested on: PELP1-shRNA expressing ZR75 cells; experiment: MTT cell viability assay, PELP1 knockdown cells; format: cell-based, human; details: PELP1 knockdown vs control
# [7] = tested on: E2 mediated ERE reporter activation; experiment: ERE-luciferase reporter assay; format: cell-based, human; details: ZR75-PELP1 (PIP1) or ZR75 (SMIP34) cells
substance,measurement,setting,value
"PIP1: PELP1 inhibiting peptide with TAT signal; TAT-PIP1: GRKKRRQRRRGGMVEFRWSCPGRRKAKA (not fully specified; left off: Gal4 activation domain, end not stated, kept)",comparison of activity between hits in MTT assays,[1],more efficient anti-proliferative activity than PIP2
same,effect on PELP1-mediated proliferation,"[1]; TAT-tagged peptides every 3 days, read at 7 days",significantly inhibited PELP1-mediated proliferation
same,cell migration,[2],significant decrease in the cell migration
same,effect on cell viability of therapy-resistant cells,[3],significantly reduced the cell viability
same,PELP1 degradation in presence of proteasome inhibitor MG132,[4],attenuated PIP1 mediated degradation of PELP1
same,relative affinity to bind PELP1 (peptide pull-down),[5],higher affinity to bind to PELP1 than PIP2
same,activity when PELP1 is knocked down,[6],substantially reduced the activity of PIP1
same,E2 induced ERE reporter activity,[7],significantly decreased E2 mediated ERE reporter activation

# Source: paper PMC9588738 (Cancer research, 2022)
